The source made the active and inactive calls. No cut-off for these calls is given here.
Assays:
[1] = molecular target: T1, Calpain-1 catalytic subunit (Homo sapiens) (UniProt P07384); assay: Inhibition of calpain1
T1 sequence (whole entry): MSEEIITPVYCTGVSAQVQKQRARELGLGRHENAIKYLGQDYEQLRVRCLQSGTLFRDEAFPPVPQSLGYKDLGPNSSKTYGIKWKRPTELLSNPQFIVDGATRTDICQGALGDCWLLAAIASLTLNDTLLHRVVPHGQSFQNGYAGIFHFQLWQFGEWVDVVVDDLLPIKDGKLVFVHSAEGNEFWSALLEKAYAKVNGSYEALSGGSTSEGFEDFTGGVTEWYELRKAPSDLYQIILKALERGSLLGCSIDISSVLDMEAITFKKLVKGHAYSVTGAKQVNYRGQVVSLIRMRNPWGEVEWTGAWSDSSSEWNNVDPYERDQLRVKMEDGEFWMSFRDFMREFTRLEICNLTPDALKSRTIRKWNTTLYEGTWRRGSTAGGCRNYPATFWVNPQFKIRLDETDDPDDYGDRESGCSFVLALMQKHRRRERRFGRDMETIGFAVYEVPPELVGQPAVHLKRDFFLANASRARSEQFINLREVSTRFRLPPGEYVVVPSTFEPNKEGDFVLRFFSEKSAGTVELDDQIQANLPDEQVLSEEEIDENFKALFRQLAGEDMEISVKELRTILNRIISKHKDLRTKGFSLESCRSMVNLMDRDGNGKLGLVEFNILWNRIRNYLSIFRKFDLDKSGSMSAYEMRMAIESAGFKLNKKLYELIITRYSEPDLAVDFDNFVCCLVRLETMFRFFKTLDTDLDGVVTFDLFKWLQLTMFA

[2] = molecular target: T2, Ubiquitin carboxyl-terminal hydrolase 8 (Homo sapiens) (UniProt P40818); assay: Inhibition of USP8 by Ub-CHOP reporter assay
T2 sequence (whole entry): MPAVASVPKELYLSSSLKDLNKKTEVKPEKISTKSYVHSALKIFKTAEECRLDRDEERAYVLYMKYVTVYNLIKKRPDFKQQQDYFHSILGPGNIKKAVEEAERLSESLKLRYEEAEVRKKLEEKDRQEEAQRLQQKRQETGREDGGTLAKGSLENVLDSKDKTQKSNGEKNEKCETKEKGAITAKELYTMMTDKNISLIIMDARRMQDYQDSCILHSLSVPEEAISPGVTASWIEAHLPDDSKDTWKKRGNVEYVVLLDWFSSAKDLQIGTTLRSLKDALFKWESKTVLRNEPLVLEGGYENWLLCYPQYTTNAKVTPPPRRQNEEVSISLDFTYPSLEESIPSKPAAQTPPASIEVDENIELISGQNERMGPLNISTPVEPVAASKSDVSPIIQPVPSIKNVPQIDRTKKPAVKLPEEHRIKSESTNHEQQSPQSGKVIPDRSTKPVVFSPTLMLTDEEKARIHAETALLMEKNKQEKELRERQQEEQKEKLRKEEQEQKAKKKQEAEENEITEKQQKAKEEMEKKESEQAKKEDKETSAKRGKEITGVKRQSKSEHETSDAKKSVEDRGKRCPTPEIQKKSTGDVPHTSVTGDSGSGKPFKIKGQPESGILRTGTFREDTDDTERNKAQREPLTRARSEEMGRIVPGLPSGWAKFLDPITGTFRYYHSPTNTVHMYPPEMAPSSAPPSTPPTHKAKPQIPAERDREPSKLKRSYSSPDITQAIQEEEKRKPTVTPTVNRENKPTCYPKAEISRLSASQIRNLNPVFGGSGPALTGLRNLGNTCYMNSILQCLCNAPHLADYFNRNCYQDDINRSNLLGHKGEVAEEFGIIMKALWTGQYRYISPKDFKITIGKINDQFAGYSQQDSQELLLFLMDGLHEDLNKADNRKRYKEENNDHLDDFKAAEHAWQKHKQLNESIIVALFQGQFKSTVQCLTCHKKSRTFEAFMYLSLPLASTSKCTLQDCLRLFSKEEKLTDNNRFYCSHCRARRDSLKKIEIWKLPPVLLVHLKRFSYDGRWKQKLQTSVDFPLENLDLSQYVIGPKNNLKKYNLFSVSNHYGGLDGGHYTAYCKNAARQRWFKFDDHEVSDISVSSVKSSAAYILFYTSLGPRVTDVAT

[3] = molecular target: T3, Ubiquitin carboxyl-terminal hydrolase 28 (Homo sapiens) (UniProt Q96RU2); assay: Inhibition of USP28 by Ub-CHOP reporter assay
T3 sequence (whole entry): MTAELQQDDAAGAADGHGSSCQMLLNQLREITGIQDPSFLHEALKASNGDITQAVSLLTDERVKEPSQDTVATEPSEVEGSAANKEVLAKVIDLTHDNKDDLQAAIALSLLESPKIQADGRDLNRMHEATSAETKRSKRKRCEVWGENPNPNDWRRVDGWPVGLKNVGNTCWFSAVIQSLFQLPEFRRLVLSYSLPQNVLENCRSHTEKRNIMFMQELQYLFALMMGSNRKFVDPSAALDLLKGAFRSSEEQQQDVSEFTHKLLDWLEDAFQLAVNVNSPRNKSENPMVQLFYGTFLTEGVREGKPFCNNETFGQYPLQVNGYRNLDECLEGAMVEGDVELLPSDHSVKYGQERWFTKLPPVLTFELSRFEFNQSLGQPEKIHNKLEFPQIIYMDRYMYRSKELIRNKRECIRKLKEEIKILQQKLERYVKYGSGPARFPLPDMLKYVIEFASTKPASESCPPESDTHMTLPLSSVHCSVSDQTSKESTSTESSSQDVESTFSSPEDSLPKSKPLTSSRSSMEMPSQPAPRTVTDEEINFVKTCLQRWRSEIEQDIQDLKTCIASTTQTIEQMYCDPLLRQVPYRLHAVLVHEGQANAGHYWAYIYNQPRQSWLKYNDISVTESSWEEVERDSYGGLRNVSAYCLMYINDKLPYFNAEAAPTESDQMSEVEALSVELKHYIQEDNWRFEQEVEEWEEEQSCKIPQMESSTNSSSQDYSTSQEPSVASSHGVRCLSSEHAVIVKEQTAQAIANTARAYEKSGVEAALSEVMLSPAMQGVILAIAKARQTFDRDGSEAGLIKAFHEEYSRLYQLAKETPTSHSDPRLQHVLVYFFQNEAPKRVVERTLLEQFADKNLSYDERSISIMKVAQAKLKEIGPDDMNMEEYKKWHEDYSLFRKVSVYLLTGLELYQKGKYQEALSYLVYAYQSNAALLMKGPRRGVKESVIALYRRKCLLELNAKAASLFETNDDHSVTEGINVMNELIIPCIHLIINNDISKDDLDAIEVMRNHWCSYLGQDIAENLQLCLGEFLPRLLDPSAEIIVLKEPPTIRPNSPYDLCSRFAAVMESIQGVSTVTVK

[4] = molecular target: Ubiquitin carboxyl-terminal hydrolase 7 (Homo sapiens, UniProt Q93009); assay: Inhibition of USP7 in human HCT116 cells assessed as increase in p21 level at 30 uM incubated up to 48 hrs by Western blot analysis relative to control; assay type: cell-based; details: HCT-116
Ubiquitin carboxyl-terminal hydrolase 7, sequence (Q93009 whole entry, looked up): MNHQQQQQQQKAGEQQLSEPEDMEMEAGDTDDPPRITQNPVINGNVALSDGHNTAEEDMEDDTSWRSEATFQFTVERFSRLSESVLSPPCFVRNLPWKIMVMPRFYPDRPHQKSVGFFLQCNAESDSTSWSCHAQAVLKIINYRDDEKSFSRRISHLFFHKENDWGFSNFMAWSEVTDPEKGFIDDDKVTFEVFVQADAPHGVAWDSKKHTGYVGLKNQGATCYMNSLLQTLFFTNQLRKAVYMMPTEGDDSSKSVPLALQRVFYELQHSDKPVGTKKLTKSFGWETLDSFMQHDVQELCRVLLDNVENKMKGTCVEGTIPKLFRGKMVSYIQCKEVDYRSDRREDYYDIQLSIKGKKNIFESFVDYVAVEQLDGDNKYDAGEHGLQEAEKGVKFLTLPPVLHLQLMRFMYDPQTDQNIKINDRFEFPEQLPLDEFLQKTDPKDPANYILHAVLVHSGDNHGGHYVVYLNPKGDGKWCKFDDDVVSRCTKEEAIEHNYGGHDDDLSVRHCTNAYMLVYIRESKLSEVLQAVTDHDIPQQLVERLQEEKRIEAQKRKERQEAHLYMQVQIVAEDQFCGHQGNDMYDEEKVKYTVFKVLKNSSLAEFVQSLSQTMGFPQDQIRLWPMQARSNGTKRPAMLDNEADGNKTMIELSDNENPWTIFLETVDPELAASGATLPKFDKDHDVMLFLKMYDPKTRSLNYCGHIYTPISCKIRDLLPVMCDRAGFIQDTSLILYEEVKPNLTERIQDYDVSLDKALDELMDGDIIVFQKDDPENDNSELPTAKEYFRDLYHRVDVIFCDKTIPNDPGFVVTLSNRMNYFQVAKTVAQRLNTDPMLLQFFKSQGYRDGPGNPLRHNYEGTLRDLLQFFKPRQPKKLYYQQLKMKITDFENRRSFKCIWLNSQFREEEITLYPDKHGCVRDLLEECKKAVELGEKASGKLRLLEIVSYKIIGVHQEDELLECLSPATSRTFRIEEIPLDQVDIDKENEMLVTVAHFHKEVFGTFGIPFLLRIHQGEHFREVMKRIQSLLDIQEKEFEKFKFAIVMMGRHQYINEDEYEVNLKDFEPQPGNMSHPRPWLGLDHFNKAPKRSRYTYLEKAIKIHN
Method in brief: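 HCT-116 human colon cancer cells were incubated with 30 μM compound or with vehicle (0.3% DMSO). Lysates were separated by SDS-PAGE and Western blotted with antibodies to p53 and p21, with actin as the loading standard. Treated cells were compared with DMSO controls.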

inhibition [1]: inactive
inhibition [2]: inactive
inhibition [3]: inactive
inhibition [4]: Active
SMILES: CS(=O)(=O)c1ccc(NC(=O)c2cc(C#N)c(Sc3c(Cl)cncc3Cl)s2)cc1
